Laboratory results reported in ChEMBL document CHEMBL1153905, “Functionalized 3-benzylidene-indolin-2-ones: inducers of NAD(P)H-quinone oxidoreductase 1 (NQO1) with antiproliferative activity” (Bioorg Med Chem, 2009).

What was measured:
[1] = Cytotoxicity against mouse Hepa-1c1c7 cells after 48 hrs by MTT assay; type: cell-based; details: hepa-1c1c7, 48 h
In short: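 Murine hepatoma cells in α-MEM with 10% heat- and charcoal-treated fetal calf serum, passages 6–17; MTT read-out as for the cancer lines but with 48 h compound exposure. Highest concentration tested 25 µM. IC50 from survival-versus-concentration curve; mean and SD, n = 3.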

[2] = target: NAD(P)H dehydrogenase [quinone] 1 (Mus musculus) (UniProt Q64669); experiment: Induction of NQO1 activity in mouse Hepa-1c1c7 cells assessed as induction ratio at 5 uM after 48 hrs by MTT assay relative to control; type: cell-based
In short: (§1)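 Hepa1c1c7 cells, 10,000 per well, 24 h, were then treated 48 h (DMSO ≤0.5%). Digitonin/EDTA lysates were assayed for menadione-dependent MTT-formazan formation using a G6P/G6PDH NADPH-generating mix with FAD at pH 7.4. The reaction ran 5 min, was stopped with dicoumarol, and read at A590. Degree of induction = (A test − blank)/(A control − blank). Ratios were read off the induction–concentration plot at the EROD test concentration.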

CYP1A1 [3] = target: T1, CYP1A1 (Mus musculus, UniProt P00184); experiment: Induction of CYP1A1 activity in mouse Hepa-1c1c7 cells assessed as induction ratio at 5 uM after 48 hrs by EROD assay relative to control; type: ADME, cell-based
T1 sequence (P00184 whole entry): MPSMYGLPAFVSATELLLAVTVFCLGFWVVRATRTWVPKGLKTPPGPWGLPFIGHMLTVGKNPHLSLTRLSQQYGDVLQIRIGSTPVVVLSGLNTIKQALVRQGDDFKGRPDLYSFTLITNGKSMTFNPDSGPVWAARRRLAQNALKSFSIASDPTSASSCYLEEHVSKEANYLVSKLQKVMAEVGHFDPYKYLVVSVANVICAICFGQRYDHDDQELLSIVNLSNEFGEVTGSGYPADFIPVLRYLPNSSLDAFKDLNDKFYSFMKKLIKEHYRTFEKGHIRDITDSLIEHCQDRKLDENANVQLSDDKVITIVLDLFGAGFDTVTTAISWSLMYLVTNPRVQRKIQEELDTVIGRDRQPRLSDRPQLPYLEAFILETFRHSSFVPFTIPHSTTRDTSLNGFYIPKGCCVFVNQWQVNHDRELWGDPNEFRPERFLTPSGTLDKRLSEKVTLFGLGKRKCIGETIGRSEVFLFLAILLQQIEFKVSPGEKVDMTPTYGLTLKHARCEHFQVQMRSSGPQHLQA
In short: (§2)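 Hepa1c1c7 cells were seeded at 10,000 per well and grown 24 h. They were then exposed 48 h to compound (final DMSO 0.5% v/v) at about 4 × the NQO1 CD. After a PBS wash, cells got 5 µM 7-ethoxyresorufin plus 2 mM salicylamide in medium, 37 °C, 40 min. Resorufin was read at ex 530/em 590 nm, corrected for compound fluorescence. Ratio = (F treated − blank)/(F DMSO control − blank); mean ± SD, n = 3.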

[4] = target: NAD(P)H dehydrogenase [quinone] 1 (Mus musculus) (UniProt Q64669); experiment: Induction of NQO1 activity in mouse Hepa-1c1c7 cells assessed as induction ratio at 1 uM after 48 hrs by MTT assay relative to control; type: cell-based; in short: as §1
CYP1A1 [5] = target: T1, CYP1A1; experiment: Induction of CYP1A1 activity in mouse Hepa-1c1c7 cells assessed as induction ratio at 1 uM after 48 hrs by EROD assay relative to control; type: ADME, cell-based
In short: (§3)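 About 10,000 Hepa1c1c7 cells/well cultured 24 h, then compound (0.5% DMSO final) for 48 h, at roughly 4 × the concentration doubling NQO1 activity. After PBS wash, cells given 5 µM 7-ethoxyresorufin plus 2 mM salicylamide, 37 °C, 40 min; resorufin fluorescence ex 530/em 590 nm, corrected for compound fluorescence. Ratio = (treated − blank)/(DMSO control − blank); mean ± SD, n = 3.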

CYP1A1 [6] = target: T1, CYP1A1; experiment: Induction of CYP1A1 activity in mouse Hepa-1c1c7 cells assessed as induction ratio at 0.5 uM after 48 hrs by EROD assay relative to control; type: ADME, cell-based; in short: as §3
[7] = target: NAD(P)H dehydrogenase [quinone] 1 (Mus musculus) (UniProt Q64669); experiment: Induction of NQO1 activity in mouse Hepa-1c1c7 cells assessed as induction ratio at 0.5 uM after 48 hrs by MTT assay relative to control; type: cell-based; in short: as §1
HCT-116 = experiment: Antiproliferative activity against human HCT116 cells after 72 hrs by MTT assay; type: functional, cell-based; details: HCT-116, 72 h
In short: (§4)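 Cells seeded at 10,000 (MCF7), 4000 (HCT116) or 5000 (CCL186) per well and grown 24 h; MCF7 and CCL186 in EMEM with pyruvate, glutamine, 10% FBS; HCT116 in McCoy's 5A with 10% FBS. Compounds from DMSO stocks (≤1% DMSO final), 72 h exposure; MTT 0.5 mg/ml for 3 h, formazan in DMSO read at 590 nm. IC50 from sigmoidal survival curve, three separate occasions.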

MCF7 [8] = experiment: Antiproliferative activity against human MCF7 cells after 72 hrs by MTT assay; type: functional, cell-based; details: MCF7, 72 h; in short: as §4
[9] = Antiproliferative activity against human CCL186 cells after 72 hrs by MTT assay; type: cell-based; details: CCL186, 72 h; in short: as §4
MCF7 [10] = experiment: Selectivity ratio of IC50 for human CCL186 cells to IC50 for human MCF7 cells
In short: (§5)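 MTT assay. MCF7 and CCL186 cells were grown in EMEM/10% FBS, HCT116 in McCoy's 5A/10% FBS. Seeding was 10,000 (MCF7), 4000 (HCT116) and 5000 (CCL186) cells per well, 24 h. Compound exposure was 72 h, DMSO ≤1% final. MTT 0.5 mg/ml for 3 h, formazan dissolved in DMSO, A590. IC50 came from sigmoidal survival curves, with 3 separate occasions per concentration. Ratio = IC50 CCL186 / IC50 of the cancer line.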

[11] = Selectivity ratio of IC50 for human CCL186 cells to IC50 for human HCT116 cells; type: ADME, cell-based, HCT-116; details: CCL186 cells and HCT116 cells, read-out: Ratio IC50; in short: as §5
CYP1A1 [12] = target: T1, CYP1A1; experiment: Induction of CYP1A1 activity in mouse Hepa-1c1c7 cells assessed as induction ratio at 7.5 uM after 48 hrs by EROD assay relative to control; type: ADME, cell-based; in short: as §2
[13] = target: NAD(P)H dehydrogenase [quinone] 1 (Mus musculus) (UniProt Q64669); experiment: Induction of NQO1 activity in mouse Hepa-1c1c7 cells assessed as induction ratio at 7.5 uM after 48 hrs by MTT assay relative to control; type: cell-based; in short: as §1
CYP1A1 [14] = target: T1, CYP1A1; experiment: Induction of CYP1A1 activity in mouse Hepa-1c1c7 cells assessed as induction ratio at 20 uM after 48 hrs by EROD assay relative to control; type: ADME, cell-based; in short: as §2
[15] = target: NAD(P)H dehydrogenase [quinone] 1 (Mus musculus) (UniProt Q64669); experiment: Induction of NQO1 activity in mouse Hepa-1c1c7 cells assessed as induction ratio at 20 uM after 48 hrs by MTT assay relative to control; type: cell-based; in short: as §1
CYP1A1 [16] = target: T1, CYP1A1; experiment: Induction of CYP1A1 activity in mouse Hepa-1c1c7 cells assessed as induction ratio at 2.5 uM after 48 hrs by EROD assay relative to control; type: ADME, cell-based; in short: as §2
[17] = target: NAD(P)H dehydrogenase [quinone] 1 (Mus musculus) (UniProt Q64669); experiment: Induction of NQO1 activity in mouse Hepa-1c1c7 cells assessed as induction ratio at 2.5 uM after 48 hrs by MTT assay relative to control; type: cell-based; in short: as §1

NAD(P)H dehydrogenase [quinone] 1 (Mus musculus), sequence (Q64669 whole entry): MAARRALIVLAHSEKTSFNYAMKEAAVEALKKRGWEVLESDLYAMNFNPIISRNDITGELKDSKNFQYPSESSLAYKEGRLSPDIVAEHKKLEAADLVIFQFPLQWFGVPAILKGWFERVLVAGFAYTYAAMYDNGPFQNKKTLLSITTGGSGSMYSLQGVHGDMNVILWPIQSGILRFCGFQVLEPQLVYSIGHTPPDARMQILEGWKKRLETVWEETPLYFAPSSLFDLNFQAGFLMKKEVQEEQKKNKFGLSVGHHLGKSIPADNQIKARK

| Compound | IC50 [1] | Ratio [2] | fold induction at 48 h, 5 µM (CYP1A1 [3]) | further results |
| --- | --- | --- | --- | --- |
| COc1cc(/C=C2/C(=O)Nc3ccccc32)ccc1O | 14.6 µM | 4 | 1.32 |  |
| COc1ccccc1/C=C1/C(=O)Nc2ccccc21 | > 25 µM |  |  | Ratio [4]: 4.03; fold induction at 48 h, 1 µM (CYP1A1 [5]): 2.48 |
| O=C1Nc2ccccc2/C1=C\c1cccc(Cl)c1 | 5.9 µM |  |  | fold induction at 48 h, 0.5 µM (CYP1A1 [6]): 1.21; Ratio [7]: 4.47 |
| COc1ccc(/C=C2/C(=O)Nc3ccccc32)cc1 | > 25 µM | 4.5 | 1.04 |  |
| O=C1Nc2ccccc2/C1=C\c1ccccc1F | > 25 µM | 6.8 | 1.26 |  |
| COc1cc(/C=C2/C(=O)Nc3ccccc32)cc(OC)c1 | 16 µM |  |  | IC50 (HCT-116): 5.8 µM; IC50 (MCF7 [8]): 10.5 µM; IC50 [9]: 23.6 µM; Ratio IC50 (MCF7 [10]): 4.1; selectivity ratio [11]: 2.2 |
| Cc1ccc(/C=C2/C(=O)Nc3ccccc32)cc1 | > 25 µM |  |  | fold induction at 48 h, 7.5 µM (CYP1A1 [12]): 1.07; Ratio [13]: 3.05 |
| O=C1Nc2ccccc2/C1=C\c1ccc(F)cc1 | > 25 µM |  |  | fold induction at 48 h, 20 µM (CYP1A1 [14]): 1.64; Ratio [15]: 5.69 |
| COc1cccc(/C=C2/C(=O)N(C)c3ccccc32)c1 | > 25 µM | 4.78 | 1.18 |  |
| COc1cccc(/C=C2\Nc3ccccc3C2=O)c1 | 21.2 µM | 3.88 | 1.13 |  |
| COc1ccc(/C=C2/C(=O)Nc3ccccc32)cc1O | 11.9 µM |  |  | fold induction at 48 h, 0.5 µM (CYP1A1 [6]): 2.66; Ratio [7]: 3.13 |
| O=C1Nc2ccccc2/C1=C\c1ccc(Cl)cc1 | 6.7 µM |  |  | fold induction at 48 h, 2.5 µM (CYP1A1 [16]): 1.06; Ratio [17]: 3.67 |
| COc1ccc(/C=C2/C(=O)Nc3ccccc32)c(O)c1 | > 25 µM |  |  | fold induction at 48 h, 2.5 µM (CYP1A1 [16]): 2.35; Ratio [17]: 3.59 |
| O=C1Nc2ccccc2/C1=C\c1ccc2ccccc2c1 | > 25 µM |  |  | fold induction at 48 h, 2.5 µM (CYP1A1 [16]): 1.06; Ratio [17]: 4.61 |
| O=C1Nc2ccccc2/C1=C\c1ccccc1 | > 25 µM | 5.13 | 1.01 |  |
| N#Cc1ccc(/C=C2/C(=O)Nc3ccccc32)cc1 | > 25 µM |  |  |  |
| COc1ccc(/C=C2/C(=O)Nc3cc(F)ccc32)cc1O | 15.6 µM |  |  | fold induction at 48 h, 0.5 µM (CYP1A1 [6]): 2.05; Ratio [7]: 4.1 |
| COc1ccc(/C=C2/C(=O)N(C)c3ccccc32)cc1O | 15.5 µM | 2.64 | 1.08 |  |
